From ChEMBL document CHEMBL3351241, “Metabolic stability optimization and metabolite identification of 2,5-thiophene amide 17β-hydroxysteroid dehydrogenase type 2 inhibitors” (Eur J Med Chem, 2014)

Assays:
[1] = Drug metabolism in human liver microsome S9 fraction assessed as demethylation/hydroxylation metabolite formation by LC-MS/MS analysis; type: ADME; details: microsomes
[2] = Drug metabolism in human liver microsome S9 fraction assessed as acid metabolite formation by LC-MS/MS analysis; type: ADME; details: microsomes
[3] = target: T1, 17-beta-hydroxysteroid dehydrogenase type 2 (Homo sapiens, UniProt P37059); assay: Displacement of [3H]E2 from human placental microsomal 17beta-HSD2 after 20 mins by cell-free assay
T1 sequence (P37059 whole entry): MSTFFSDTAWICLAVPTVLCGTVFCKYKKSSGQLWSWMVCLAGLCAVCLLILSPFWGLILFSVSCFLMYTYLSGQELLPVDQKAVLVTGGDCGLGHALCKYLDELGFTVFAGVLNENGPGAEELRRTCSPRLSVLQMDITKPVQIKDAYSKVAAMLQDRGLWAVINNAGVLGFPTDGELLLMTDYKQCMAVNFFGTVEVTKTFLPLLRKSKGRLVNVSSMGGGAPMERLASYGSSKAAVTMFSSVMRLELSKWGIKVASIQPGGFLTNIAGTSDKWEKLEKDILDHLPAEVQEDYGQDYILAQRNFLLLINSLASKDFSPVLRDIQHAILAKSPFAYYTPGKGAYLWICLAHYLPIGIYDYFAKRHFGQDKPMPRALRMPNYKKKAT
Outline: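 Microsomal 17β-HSD2 from human placenta, 150,000 g pellet. Started with unlabeled plus [3H]-E2 (final 500 nM), stopped after 20 min with HgCl2, ether-extracted. E1/E2 resolved by radio-HPLC, giving % conversion. Inhibition read at 1 µM.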

Homo sapiens = species: Homo sapiens; assay: Selectivity factor, ratio of IC50 for human placental cytosolic17beta-HSD1 to IC50 for human placental microsomal 17beta-HSD2
[4] = target: T2, 17-beta-hydroxysteroid dehydrogenase type 1 (Homo sapiens, UniProt P14061); assay: Displacement of [3H]E1 from human placental cytosolic17beta-HSD1 after 10 mins by cell-free assay
T2 sequence (P14061 whole entry): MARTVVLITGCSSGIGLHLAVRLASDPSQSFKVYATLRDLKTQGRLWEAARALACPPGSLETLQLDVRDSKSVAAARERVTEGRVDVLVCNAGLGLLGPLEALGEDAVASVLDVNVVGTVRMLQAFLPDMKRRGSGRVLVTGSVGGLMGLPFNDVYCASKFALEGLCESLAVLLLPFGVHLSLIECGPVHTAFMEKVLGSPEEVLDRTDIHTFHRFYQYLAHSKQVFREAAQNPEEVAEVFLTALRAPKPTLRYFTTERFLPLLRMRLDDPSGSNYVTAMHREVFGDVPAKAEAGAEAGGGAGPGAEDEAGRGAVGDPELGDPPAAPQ
Outline: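 Cytosolic 17β-HSD1 from human placenta, ammonium sulfate precipitated. Enzyme incubated with NADH 500 µM, test compound and unlabeled plus [3H]-E1 (final 500 nM) for 10 min at 37 °C. Reaction stopped with HgCl2 and extracted with ether. E1/E2 separated by C18 RP HPLC (acetonitrile/water 45:55) with radioflow detection. Activity taken as % conversion. Percent inhibition read at 1 µM.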

[5] = Drug metabolism in human liver microsome S9 fraction treated with N-Methyl-N,5-bis(3-methylphenyl)thiophene-2-carboxamide by LC-MS/MS analysis; type: ADME; details: microsomes
[6] = Half-life in human liver microsome S9 fraction at 3 uM up to 45 mins by LC-MS/MS analysis; type: ADME, microsomes
[7] = Drug metabolism in human liver microsome S9 fraction assessed as didemethylation metabolite formation by LC-MS/MS analysis; type: ADME; details: microsomes
[8] = Drug metabolism in human liver microsome S9 fraction assessed as di-hydroxylation metabolite formation by LC-MS/MS analysis; type: ADME; details: microsomes
[9] = target: T3, Estrogen receptor (Homo sapiens) (UniProt P03372); assay: Displacement of [3H]E2 from human recombinant ERalpha at 3 nM after 16 to 20 hrs by cell-free assay
T3 sequence (whole entry): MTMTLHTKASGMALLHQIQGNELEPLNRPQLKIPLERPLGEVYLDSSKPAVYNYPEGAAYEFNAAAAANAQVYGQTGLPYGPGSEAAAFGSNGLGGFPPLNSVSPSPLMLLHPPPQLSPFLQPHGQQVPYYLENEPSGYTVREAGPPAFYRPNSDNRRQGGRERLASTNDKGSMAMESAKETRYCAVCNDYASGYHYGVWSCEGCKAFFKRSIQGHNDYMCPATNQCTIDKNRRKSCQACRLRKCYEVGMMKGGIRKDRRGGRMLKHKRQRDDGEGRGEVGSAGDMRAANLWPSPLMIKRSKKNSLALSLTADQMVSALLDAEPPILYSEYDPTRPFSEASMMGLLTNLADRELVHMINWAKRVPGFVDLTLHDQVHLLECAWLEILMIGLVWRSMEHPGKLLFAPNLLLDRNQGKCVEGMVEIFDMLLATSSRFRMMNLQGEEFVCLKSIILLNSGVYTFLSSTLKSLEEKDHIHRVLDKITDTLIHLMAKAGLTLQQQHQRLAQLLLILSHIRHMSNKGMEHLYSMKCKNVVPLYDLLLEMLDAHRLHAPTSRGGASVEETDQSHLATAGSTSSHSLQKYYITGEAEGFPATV
Outline: (§1)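 Recombinant human ERα (1 nM, [3H]-E2 3 nM) or ERβ (4 nM, [3H]-E2 10 nM) incubated with test compound, 5% DMSO final, for 16–20 h at 4 °C. Nonspecific binding set with 100-fold unlabeled E2. Complexes bound to hydroxyapatite, washed three times, counted by liquid scintillation. Compounds tested at 1000-fold the [3H]-E2 level (3 µM ERα, 10 µM ERβ). Below 50% displacement classed RBA <0.1%.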

[10] = target: Estrogen receptor beta (Homo sapiens) (UniProt Q92731); assay: Displacement of [3H]E2 from human recombinant ERbeta at 10 nM after 16 to 20 hrs by cell-free assay; outline: as §1
Sequence of Estrogen receptor beta (Homo sapiens) (Q92731 whole entry): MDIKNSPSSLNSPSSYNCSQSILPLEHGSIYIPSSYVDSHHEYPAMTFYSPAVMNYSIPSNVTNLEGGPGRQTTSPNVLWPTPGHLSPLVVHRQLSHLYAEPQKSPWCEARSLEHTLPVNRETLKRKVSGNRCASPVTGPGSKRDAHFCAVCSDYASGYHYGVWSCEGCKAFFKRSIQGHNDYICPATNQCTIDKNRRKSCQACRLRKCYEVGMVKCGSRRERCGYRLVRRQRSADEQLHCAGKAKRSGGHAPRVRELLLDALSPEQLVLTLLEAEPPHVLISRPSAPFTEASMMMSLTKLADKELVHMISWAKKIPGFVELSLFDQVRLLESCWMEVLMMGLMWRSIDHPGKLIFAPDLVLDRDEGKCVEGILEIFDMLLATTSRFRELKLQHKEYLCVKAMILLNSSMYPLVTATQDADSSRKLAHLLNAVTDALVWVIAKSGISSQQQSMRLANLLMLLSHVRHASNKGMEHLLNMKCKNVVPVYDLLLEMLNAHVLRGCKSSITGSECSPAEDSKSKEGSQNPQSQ

[11] = Half-life in human liver microsome S9 fraction at 1 uM up to 60 mins by LC-MS/MS analysis; type: ADME, microsomes
Outline: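 Sampled at 0, 5, 15 and 60 min and quenched with 2 volumes cold acetonitrile containing internal standard. Remaining parent quantified by LC-MS/MS to give t1/2.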

Row | IC50 [3] [nM] | Ratio IC50 (Homo sapiens) | IC50 [4] [µM] | inhibition [9] [%] | inhibition [10] [%] | SMILES | other results
1 |  |  |  |  |  | COc1cccc(-c2ccc(C(=O)N(C)c3cccc(OC)c3)s2)c1 | Drug metabolism [1]: metabolite_notdetected; Drug metabolism [2]: metabolite_notdetected
2 | 127 | 132 | 16.7 |  |  | COc1cc(-c2cccc(C)c2)sc1C(=O)N(C)c1cccc(C)c1 | 
3 |  |  |  |  |  | Cc1cccc(N(C)C(=O)c2ccc(-c3cccc(CO)c3)s2)c1 | Drug metabolism [5]: metabolite_notdetected
4 |  |  |  |  |  | COc1cccc(N(C)C(=O)c2ccc(-c3cccc(N(C)C)c3)s2)c1 | half-life at 3 µM [6]: 29 min
5 |  |  |  |  |  | COc1cccc(N(C)C(=O)c2ccc(-c3cccc(C)c3)s2)c1 | Drug metabolism [7]: metabolite_notdetected; Drug metabolism [8]: metabolite_notdetected; Drug metabolism [2]: metabolite_notdetected
6 |  |  |  | 12 | 21 | Cc1cccc(-c2ccc(C(=O)N(C)c3cccc(C)c3)s2)c1 | Drug metabolism [7]: metabolite_notdetected
7 |  |  |  |  |  | COc1cccc(N(C)C(=O)c2ccc(-c3cccc(OC)c3F)s2)c1 | half-life at 1 µM [11]: 12 min
8 |  |  |  | 8 | 11 | Cc1cccc(-c2ccc(C(=O)N(C)c3cccc(C)c3)cc2)c1 | 
9 | 327 | 29 | 9.41 | 16 | 11 | Cc1cccc(-c2ccc(C(=O)N(C)c3cccc(Cl)c3)s2)c1 | 
10 | 225 | 3 | 0.698 |  |  | Cc1ccc(-c2ccc(C(=O)N(C)c3ccccc3C)s2)cc1 | half-life at 1 µM [11]: 22 min
11 |  |  |  | 11 | 34 | Cc1ccc(-c2ccc(C(=O)N(C)c3cccc(C)c3)s2)cc1 | 
12 |  |  |  | 5 | 4 | Cc1ccc(N(C)C(=O)c2ccc(-c3ccc(C)c(C)c3)s2)cc1 | 
13 | 499 | 51 | 25.3 | 9 | 0 | Cc1cccc(-c2cnc(C(=O)N(C)c3cccc(C)c3)s2)c1 | half-life at 1 µM [11]: 5 min
